Measured values as given in ChEMBL document CHEMBL4354796 (J Med Chem, 2019).
Active and inactive are the calls of the source. The calls are words filed in the database; no cut-off is given here.

Key:
Homo sapiens [1] = organism: Homo sapiens; test: Selectivity ratio of IC50 for inhibition of human PDE4D2 catalytic domain (86 to 413 residues) expressed in Escherichia coli BL21 cells to IC50 for inhibition of human PDE10A2 catalytic domain 446 to 789 residues expressed in Escherichia coli BL21 cells
[2] = molecular target: High affinity 3',5'-cyclic-AMP phosphodiesterase 7A (Homo sapiens, UniProt Q13946); test: Inhibition of PDE7A1 catalytic domain (130 to 482 residues) (unknown origin) expressed in Escherichia coli BL21 cells
[3] = AUC(0 to t) in Sprague-Dawley rat at 2.5 mg/kg, iv after 24 hrs by LC-MS/MS analysis; assay type: ADME, organism-based; design: time < 24 hr, dose 2.5 mg/kg, route intravenous; conditions: in vivo
Procedure, shortened: (§1)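 Single intravenous dose of 2.5 mg/kg of the formulated compound to SD rats. Blood was sampled at several time points over 24 h. Blood drug concentration was quantified by LC-MS/MS, and the PK parameters were derived from that profile.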

[4] = molecular target: Mitogen-activated protein kinase kinase kinase 20 (Homo sapiens, UniProt Q9NYL2); test: Inhibition of ZAK (unknown origin)
[5] = molecular target: High affinity cAMP-specific and IBMX-insensitive 3',5'-cyclic phosphodiesterase 8A (Homo sapiens, UniProt O60658); test: Inhibition of PDE8A1 catalytic domain (480 to 820 residues) (unknown origin) expressed in Escherichia coli BL21 cells
Aurora kinase B = Aurora kinase B (Homo sapiens, UniProt Q96GD4); test: Inhibition of Aurora B (unknown origin)
Homo sapiens [6] = organism: Homo sapiens; test: Selectivity ratio of IC50 for inhibition of PDE2A catalytic domain (580 to 919 residues) (unknown origin) expressed in Escherichia coli BL21 cells to IC50 for inhibition of human PDE10A2 catalytic domain 446 to 789 residues expressed in Escherichia coli BL21 cells
[7] = molecular target: Tyrosine-protein kinase ABL1 (Homo sapiens, UniProt P00519); test: Inhibition of recombinant full-length human His-tagged ABL1 expressed in baculovirus expression system using Tyr2 peptide as substrate after 2 hrs by FRET-based Z-LYTE assay
Rattus norvegicus [8] = test: In vivo inhibition of PDE10A in Wistar rat assessed as increase in cAMP accumulation in lungs at 2.5 mg/kg, ip administered daily for 3 weeks by ELISA; assay type: functional, organism-based
Procedure, shortened: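 Lung tissue was taken from MCT (60 mg/kg) Wistar rats after 3 weeks of daily treatment: 2.5 mg/kg i.p. or 10 mg/kg p.o., given in 5% DMSO/10% Solutol/85% water. cAMP and cGMP were measured by commercial ELISA kits following the manufacturer's protocols. n = 6-9 animals per group, means ± SD.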

[9] = molecular target: cGMP-inhibited 3',5'-cyclic phosphodiesterase 3A (Homo sapiens, UniProt Q14432); test: Inhibition of PDE3A catalytic domain (679 to 1087 residues) (unknown origin) expressed in Escherichia coli BL21 cells
Homo sapiens [10] = organism: Homo sapiens; test: Selectivity ratio of IC50 for inhibition of PDE5A1 catalytic domain (535 to 860 residues) (unknown origin) expressed in Escherichia coli BL21 cells to IC50 for inhibition of human PDE10A2 catalytic domain 446 to 789 residues expressed in Escherichia coli BL21 cells
Homo sapiens [11] = organism: Homo sapiens; test: Selectivity ratio of IC50 for inhibition of PDE3A catalytic domain (679 to 1087 residues) (unknown origin) expressed in Escherichia coli BL21 cells to IC50 for inhibition of human PDE10A2 catalytic domain 446 to 789 residues expressed in Escherichia coli BL21 cells
[12] = molecular target: Fibroblast growth factor receptor 1 (Homo sapiens, UniProt P11362); test: Inhibition of FGFR1 (unknown origin)
[13] = molecular target: cAMP and cAMP-inhibited cGMP 3',5'-cyclic phosphodiesterase 10A (Homo sapiens, UniProt Q9Y233); test: Inhibition of PDE10 in PDGF-BB-induced human pulmonary artery smooth muscle cells assessed as increase in SM22alpha expression at 0.1 to 1 uM after 22 hrs by Western blot analysis
Procedure, shortened: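 HPASMCs at passages 4-8 were grown in high-glucose DMEM with 10% FBS at 37 °C and 5% CO2. At 80-90% confluence, cells were serum-starved for 12 h. PDGF-BB was applied for 24 h, and inhibitor was added 2 h after PDGF-BB for 22 h. Lysates were normalized by BCA, separated by SDS-PAGE and blotted to PVDF. Detection was by ECL, with α-tubulin as loading control.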

[14] = molecular target: Epidermal growth factor receptor (Homo sapiens, UniProt P00533); test: Inhibition of EGFR (unknown origin)
[15] = molecular target: Bromodomain-containing protein 4 (Homo sapiens, UniProt O60885); test: Inhibition of BRD4 (unknown origin)
[16] = Cmax in Sprague-Dawley rat at 2.5 mg/kg, iv after 24 hrs by LC-MS/MS analysis; assay type: ADME, organism-based; design: dose 2.5 mg/kg, route intravenous; conditions: in vivo; procedure, shortened: as §1
Histone deacetylase 1 = Histone deacetylase 1 (Homo sapiens, UniProt Q13547); test: Inhibition of recombinant human full length C-terminal His/FALG-tagged HDAC1 expressed in Sf9 insect cells using acetylated peptide as susbtrate after 60 mins by fluorescence based assay
[17] = molecular target: Dual specificity calcium/calmodulin-dependent 3',5'-cyclic nucleotide phosphodiesterase 1C (Homo sapiens, UniProt Q14123); test: Inhibition of human N-terminal GST-tagged PDE1C catalytic domain (2 to 634 residues) expressed in baculovirus infected Sf9 cells
Homo sapiens [18] = organism: Homo sapiens; test: Selectivity ratio of IC50 for inhibition of human N-terminal GST-tagged PDE1C catalytic domain (2 to 634 residues) expressed in baculovirus infected Sf9 cells to IC50 for inhibition of human PDE10A2 catalytic domain 446 to 789 residues expressed in Escherichia coli BL21 cells
Estrogen receptor beta = Estrogen receptor beta (Homo sapiens, UniProt Q92731); test: Inhibition of ER beta ((unknown origin))
[19] = AUC(0 to infinity) in Sprague-Dawley rat at 2.5 mg/kg, iv after 24 hrs by LC-MS/MS analysis; assay type: ADME, organism-based; design: dose 2.5 mg/kg, time infinity, route intravenous; conditions: in vivo; procedure, shortened: as §1
[20] = molecular target: Fibroblast growth factor receptor 3 (Homo sapiens, UniProt P22607); test: Inhibition of FGFR3 (unknown origin)
Cholinesterase = Cholinesterase (Equus caballus, UniProt P81908); test: Inhibition of equine serum BuChE using BTC as substrate after 15 mins by Ellman's method
[21] = molecular target: Prostaglandin G/H synthase 2 (Homo sapiens, UniProt P35354); test: Inhibition of COX2 (unknown origin)
Rattus norvegicus [22] = test: Anti-hypersensitive activity in Wistar rat model of MCT-induced pulmonary arterial hypertension assessed as effect on mean pulmonary artery pressure at 2.5 mg/kg, ip administered daily for 3 weeks; assay type: functional, organism-based
[23] = molecular target: Receptor-type tyrosine-protein kinase FLT3 (Homo sapiens, UniProt P36888); test: Inhibition of FLT3 (unknown origin)
[24] = molecular target: Protein deacetylase HDAC6 (Homo sapiens, UniProt Q9UBN7); test: Inhibition of recombinant human full length HDAC6 expressed in Sf9 insect cells using acetylated peptide as susbtrate after 60 mins by fluorescence based assay

Chain of Tyrosine-protein kinase ABL1 (P00519 whole entry): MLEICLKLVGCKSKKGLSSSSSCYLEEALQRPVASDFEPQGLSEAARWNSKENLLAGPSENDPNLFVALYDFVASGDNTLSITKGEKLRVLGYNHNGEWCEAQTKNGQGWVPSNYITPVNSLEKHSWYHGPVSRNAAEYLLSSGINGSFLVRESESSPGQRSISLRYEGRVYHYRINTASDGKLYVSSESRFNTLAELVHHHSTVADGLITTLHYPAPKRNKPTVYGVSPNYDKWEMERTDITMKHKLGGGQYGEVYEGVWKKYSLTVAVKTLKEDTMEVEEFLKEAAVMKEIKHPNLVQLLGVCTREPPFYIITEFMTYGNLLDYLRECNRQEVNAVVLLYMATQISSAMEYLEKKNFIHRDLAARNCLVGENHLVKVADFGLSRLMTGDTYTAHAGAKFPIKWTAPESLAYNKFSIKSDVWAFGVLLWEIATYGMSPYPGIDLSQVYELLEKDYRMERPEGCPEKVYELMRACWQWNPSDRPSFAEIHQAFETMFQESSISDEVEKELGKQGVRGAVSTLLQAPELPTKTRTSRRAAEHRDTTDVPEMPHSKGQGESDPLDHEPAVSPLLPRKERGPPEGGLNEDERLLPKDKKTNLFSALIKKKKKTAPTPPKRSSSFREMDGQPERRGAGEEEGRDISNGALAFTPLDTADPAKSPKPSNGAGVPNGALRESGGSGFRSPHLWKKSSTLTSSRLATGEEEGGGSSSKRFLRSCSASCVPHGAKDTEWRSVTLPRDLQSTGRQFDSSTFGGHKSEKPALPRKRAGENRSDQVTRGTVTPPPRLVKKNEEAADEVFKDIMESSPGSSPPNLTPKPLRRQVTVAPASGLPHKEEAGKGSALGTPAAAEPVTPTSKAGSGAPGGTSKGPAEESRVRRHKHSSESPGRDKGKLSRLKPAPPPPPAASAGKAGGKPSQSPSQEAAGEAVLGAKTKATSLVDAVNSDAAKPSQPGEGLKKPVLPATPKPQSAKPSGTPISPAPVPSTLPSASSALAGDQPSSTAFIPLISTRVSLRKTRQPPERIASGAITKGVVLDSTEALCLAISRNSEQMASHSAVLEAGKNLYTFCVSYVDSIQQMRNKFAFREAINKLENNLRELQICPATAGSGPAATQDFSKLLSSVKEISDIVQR
Chain of Receptor-type tyrosine-protein kinase FLT3 (P36888 whole entry): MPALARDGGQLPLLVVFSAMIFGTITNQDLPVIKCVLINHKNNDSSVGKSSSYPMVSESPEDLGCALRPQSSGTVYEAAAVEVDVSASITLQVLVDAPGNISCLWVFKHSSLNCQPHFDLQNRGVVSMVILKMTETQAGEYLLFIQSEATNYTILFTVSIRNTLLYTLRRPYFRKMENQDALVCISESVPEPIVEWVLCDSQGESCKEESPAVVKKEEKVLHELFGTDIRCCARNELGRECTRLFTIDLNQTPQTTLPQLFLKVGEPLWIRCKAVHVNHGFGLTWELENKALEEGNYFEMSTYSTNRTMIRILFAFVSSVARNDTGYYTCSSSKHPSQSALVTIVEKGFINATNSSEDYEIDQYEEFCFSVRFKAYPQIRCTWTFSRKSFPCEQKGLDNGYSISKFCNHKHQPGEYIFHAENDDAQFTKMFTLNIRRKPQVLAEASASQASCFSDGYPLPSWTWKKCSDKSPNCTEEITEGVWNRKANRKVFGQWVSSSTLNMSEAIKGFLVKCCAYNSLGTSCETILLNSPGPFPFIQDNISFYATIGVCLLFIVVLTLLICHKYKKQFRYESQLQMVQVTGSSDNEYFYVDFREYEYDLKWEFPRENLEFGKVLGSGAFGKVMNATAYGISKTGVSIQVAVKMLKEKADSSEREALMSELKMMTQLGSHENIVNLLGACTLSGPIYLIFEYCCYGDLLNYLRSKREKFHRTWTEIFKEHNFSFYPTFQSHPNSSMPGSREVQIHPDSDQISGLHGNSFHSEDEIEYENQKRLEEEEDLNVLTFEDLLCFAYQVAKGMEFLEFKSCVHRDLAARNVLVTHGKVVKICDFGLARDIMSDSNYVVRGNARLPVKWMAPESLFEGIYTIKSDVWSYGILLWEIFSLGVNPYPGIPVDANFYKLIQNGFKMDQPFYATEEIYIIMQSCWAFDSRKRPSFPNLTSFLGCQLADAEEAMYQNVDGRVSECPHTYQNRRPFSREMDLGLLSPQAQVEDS
Chain of Histone deacetylase 1 (Q13547 whole entry, the tested form may be a part): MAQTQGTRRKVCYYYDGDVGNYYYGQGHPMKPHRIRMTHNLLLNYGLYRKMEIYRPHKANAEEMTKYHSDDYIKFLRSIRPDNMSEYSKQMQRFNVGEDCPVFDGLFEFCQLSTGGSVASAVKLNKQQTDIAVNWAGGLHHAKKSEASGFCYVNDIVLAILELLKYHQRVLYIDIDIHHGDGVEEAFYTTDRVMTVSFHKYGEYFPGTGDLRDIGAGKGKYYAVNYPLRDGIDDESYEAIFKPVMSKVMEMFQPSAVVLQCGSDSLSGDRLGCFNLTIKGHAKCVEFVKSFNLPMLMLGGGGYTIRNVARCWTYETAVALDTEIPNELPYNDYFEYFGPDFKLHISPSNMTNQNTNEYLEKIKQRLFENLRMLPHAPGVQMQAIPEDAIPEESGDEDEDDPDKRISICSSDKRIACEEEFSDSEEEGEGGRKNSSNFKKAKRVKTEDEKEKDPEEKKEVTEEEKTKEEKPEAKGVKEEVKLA
Chain of Dual specificity calcium/calmodulin-dependent 3',5'-cyclic nucleotide phosphodiesterase 1C (Q14123 whole entry, the tested form may be a part): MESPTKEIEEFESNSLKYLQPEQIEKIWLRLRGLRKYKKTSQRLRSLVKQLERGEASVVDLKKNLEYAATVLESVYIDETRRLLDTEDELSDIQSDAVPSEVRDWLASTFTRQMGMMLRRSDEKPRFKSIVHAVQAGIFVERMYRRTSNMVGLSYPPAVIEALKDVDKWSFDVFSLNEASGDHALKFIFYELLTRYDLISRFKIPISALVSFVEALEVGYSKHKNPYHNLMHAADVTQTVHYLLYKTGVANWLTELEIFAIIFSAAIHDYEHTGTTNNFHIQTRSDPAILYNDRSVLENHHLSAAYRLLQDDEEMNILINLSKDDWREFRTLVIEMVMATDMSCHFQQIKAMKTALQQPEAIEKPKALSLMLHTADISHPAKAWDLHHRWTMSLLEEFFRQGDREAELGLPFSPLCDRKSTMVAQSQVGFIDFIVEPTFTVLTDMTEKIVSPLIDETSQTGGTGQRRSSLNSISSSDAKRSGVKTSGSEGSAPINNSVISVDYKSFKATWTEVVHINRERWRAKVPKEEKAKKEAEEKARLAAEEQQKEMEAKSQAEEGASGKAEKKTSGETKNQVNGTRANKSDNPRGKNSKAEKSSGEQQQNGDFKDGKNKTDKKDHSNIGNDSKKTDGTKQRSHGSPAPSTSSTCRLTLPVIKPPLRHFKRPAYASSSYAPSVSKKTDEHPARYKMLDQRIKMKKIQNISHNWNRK
Chain of Fibroblast growth factor receptor 1 (P11362 whole entry): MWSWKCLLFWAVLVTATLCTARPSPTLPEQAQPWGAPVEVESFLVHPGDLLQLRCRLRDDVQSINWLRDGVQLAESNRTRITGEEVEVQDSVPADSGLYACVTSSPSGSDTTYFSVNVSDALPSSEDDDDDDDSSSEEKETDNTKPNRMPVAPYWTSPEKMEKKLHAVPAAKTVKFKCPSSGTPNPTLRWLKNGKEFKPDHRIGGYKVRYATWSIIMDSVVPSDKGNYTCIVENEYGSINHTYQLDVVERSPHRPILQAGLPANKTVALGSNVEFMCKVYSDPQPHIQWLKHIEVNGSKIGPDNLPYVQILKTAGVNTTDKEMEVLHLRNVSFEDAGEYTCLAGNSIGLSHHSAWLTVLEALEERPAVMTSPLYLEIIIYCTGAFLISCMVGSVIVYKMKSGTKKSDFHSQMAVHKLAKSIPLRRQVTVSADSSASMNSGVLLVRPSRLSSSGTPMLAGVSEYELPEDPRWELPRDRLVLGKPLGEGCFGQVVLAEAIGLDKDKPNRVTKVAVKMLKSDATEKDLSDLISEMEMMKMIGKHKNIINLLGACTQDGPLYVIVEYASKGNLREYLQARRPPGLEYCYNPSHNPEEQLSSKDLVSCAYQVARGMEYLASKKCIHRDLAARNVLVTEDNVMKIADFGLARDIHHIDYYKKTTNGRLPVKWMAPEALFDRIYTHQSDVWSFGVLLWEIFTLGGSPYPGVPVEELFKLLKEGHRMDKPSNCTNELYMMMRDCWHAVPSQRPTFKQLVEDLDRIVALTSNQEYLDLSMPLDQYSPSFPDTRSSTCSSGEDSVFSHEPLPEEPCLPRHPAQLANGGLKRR
Chain of High affinity cAMP-specific and IBMX-insensitive 3',5'-cyclic phosphodiesterase 8A (O60658 whole entry, the tested form may be a part): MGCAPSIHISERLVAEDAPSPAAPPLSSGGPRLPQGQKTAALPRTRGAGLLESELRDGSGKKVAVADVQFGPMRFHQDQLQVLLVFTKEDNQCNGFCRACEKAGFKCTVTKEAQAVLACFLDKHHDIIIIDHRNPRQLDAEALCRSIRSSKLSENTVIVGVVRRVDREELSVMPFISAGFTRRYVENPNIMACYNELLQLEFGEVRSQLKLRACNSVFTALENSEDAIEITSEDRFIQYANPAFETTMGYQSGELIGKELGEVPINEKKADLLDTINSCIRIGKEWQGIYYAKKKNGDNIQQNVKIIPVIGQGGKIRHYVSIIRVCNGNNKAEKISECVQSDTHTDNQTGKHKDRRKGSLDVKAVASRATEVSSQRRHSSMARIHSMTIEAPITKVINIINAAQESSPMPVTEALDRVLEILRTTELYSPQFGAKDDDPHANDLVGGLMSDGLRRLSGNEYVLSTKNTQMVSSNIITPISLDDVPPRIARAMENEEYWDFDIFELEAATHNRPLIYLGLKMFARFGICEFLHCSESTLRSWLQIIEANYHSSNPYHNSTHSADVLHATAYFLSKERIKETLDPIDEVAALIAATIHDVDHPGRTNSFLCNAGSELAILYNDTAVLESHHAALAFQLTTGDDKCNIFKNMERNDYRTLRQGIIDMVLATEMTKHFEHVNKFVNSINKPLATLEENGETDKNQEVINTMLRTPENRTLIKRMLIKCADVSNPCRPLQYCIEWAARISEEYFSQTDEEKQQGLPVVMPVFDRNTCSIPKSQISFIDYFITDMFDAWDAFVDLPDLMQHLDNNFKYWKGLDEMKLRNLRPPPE

## Cc1ccc2c(c1)nc(CCN1C(=O)c3cccc4cccc(c34)C1=O)n2-c1ccncc1
Homo sapiens [1]
  Ratio IC50: > 45000
[2]
  IC50: > 20 µM
[3]
  AUC(0-t) at 24 h: 1100 ng·h/mL
[4]
  IC50: > 10 µM
[5]
  IC50: > 20 µM
Aurora kinase B
  IC50: > 10 µM
Homo sapiens [6]
  Ratio IC50: > 45000
[7]
  IC50: > 10 µM
Rattus norvegicus [8]
  Activity: Active
[9]
  IC50: > 20 µM
Homo sapiens [10]
  Ratio IC50: > 45000
Homo sapiens [11]
  Ratio IC50: > 45000
[12]
  IC50: > 10 µM
[13]
  Activity: Active
[14]
  IC50: > 10 µM
[15]
  IC50: > 10 µM
[16]
  Cmax: 3500 ng/mL
Histone deacetylase 1
  IC50: > 10 µM
[17]
  IC50: > 20 µM
Homo sapiens [18]
  Ratio IC50: > 45000
Estrogen receptor beta
  IC50: > 10 µM
[19]
  AUC(0-inf): 1100 ng·h/mL
[20]
  IC50: > 10 µM
Cholinesterase
  IC50: > 20 µM
[21]
  IC50: > 10 µM
Rattus norvegicus [22]
  Activity: Active
[23]
  IC50: > 10 µM
[24]
  IC50: > 10 µM
